# According to ChEMBL document CHEMBL3997810, “A Novel Potent Anticancer Compound Optimized from a Natural Oridonin Scaffold Induces Apoptosis and Cell Cycle Arrest through the Mitochondrial Pathway” (J Med Chem, 2017):
# Activity calls are given as the source filed them. No cut-off for these calls is given here.
# Columns and labels:
# [1] = system: MGC-803; test: Antiproliferative activity against human MGC803 cells after 72 hrs by MTT assay; format: functional, cell-based; details: MGC-803, 72 h
# Outline: (§1)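 MGC-803 and MCF-7 cells grown in DMEM (MCF-7 with 1× NEAA); Bel-7402 and K562 grown in RPMI 1640; all media with 10% FBS. Cells seeded at 3500/well, pre-incubated 24 h, then exposed to compounds in fresh medium (DMSO ≤0.25%) for 72 h at 37 °C. MTT read-out at 570 nm. Quadruplicate wells, repeated three times; means ± SD (n = 3).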
# [2] = system: Bel-7402; test: Antiproliferative activity against human Bel7402 cells after 72 hrs by MTT assay; format: functional, cell-based; details: Bel-7402, 72 h; outline: as §1
# [3] = system: MCF7; test: Antiproliferative activity against human MCF7 cells after 72 hrs by MTT assay; format: functional, cell-based; details: MCF7, 72 h; outline: as §1
# [4] = system: K562; test: Antiproliferative activity against human K562 cells after 72 hrs by MTT assay; format: functional, cell-based; details: K562, 72 h; outline: as §1
# [5] = system: Bel-7402; test: Antiproliferative activity against human Bel7402 cells at 1 uM after 72 hrs by MTT assay; format: functional, cell-based
# [6] = system: KB 3-1; test: Antiproliferative activity against human KB-3-1 cells after 48 hrs by MTT assay; format: functional, cell-based; details: KB 3-1, 48 h
# Outline: (§2)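 Colorimetric MTT assay. KB-3-1, NCI-H460 and Bel-7404 cells were seeded at 4000 cells/well; resistant KB/CP4, NCI-H460/MX20 and Bel-7404/CP20 were seeded at 7000 cells/well. Cells were pre-incubated 24 h at 37 °C, 5% CO2, then exposed to a compound concentration series for 48 h with DMSO ≤0.25%. Absorbance read at 570 nm. Quadruplicate wells, three repeats; means ± SD.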
# [7] = Antiproliferative activity against human KB/CP4 cells after 48 hrs by MTT assay; format: functional, cell-based; details: KB/CP4, 48 h; outline: as §2
# [8] = system: NCI-H460; test: Antiproliferative activity against human NCI-H460 cells after 48 hrs by MTT assay; format: functional, cell-based; details: NCI-H460, 48 h; outline: as §2
# [9] = Antiproliferative activity against human NCI-H460/MX20 cells after 48 hrs by MTT assay; format: functional, cell-based; details: NCI-H460/MX20, 48 h; outline: as §2
# [10] = system: BEL-7404 tumor cell line; test: Antiproliferative activity against human Bel7404 cells after 48 hrs by MTT assay; format: functional, cell-based; details: BEL-7404, 48 h; outline: as §2
# [11] = Antiproliferative activity against human BEL7404/CP20 cells after 48 hrs by MTT assay; format: functional, cell-based; details: BEL7404/CP20, 48 h; outline: as §2
# [12] = system: MCF7; test: Cytotoxicity against human MCF7 cells at 10 to 50 uM after 24 hrs by LDH assay; format: functional, cell-based
# Outline: (§3)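 Membrane integrity assay on MCF-7 and Bel-7402 cells seeded at ~5 × 10^3 per well for 24 h, then given compounds at 10, 20 or 50 μM. Culture medium collected and assayed with CytoTox-ONE LDH reagent for 10 min, followed by stop solution. Fluorescence read at Ex 560/Em 590 nm. Expressed as percentage of unstimulated cells.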
# [13] = system: Bel-7402; test: Cytotoxicity against human Bel7402 cells at 10 to 50 uM after 24 hrs by LDH assay; format: functional, cell-based; outline: as §3
# [14] = Selectivity ratio of IC50 for human KB/CP4 cells to IC50 for human KB-3-1 cells
smiles,measurement,setting,value
C=C1C(=O)[C@]23[C@H](O)[C@H]1CC[C@H]2[C@]12C=C[C@H](O)C(C)(C)[C@H]1[C@H](O)[C@]3(O)OC2,IC50,[1],61.1 µM
same,IC50,[2],25.5 µM
same,IC50,[3],303 µM
same,IC50,[4],41.1 µM
C=C1C(=O)[C@@]23[C@@H]4OC(C)(C)O[C@@]25OC[C@]2(C=CCC(C)(C)[C@H]2[C@@H]5O)[C@@H]3CC[C@@H]14,Activity,[5],Active
same,IC50,[1],3.61 µM
same,IC50,[2],3.66 µM
same,IC50,[3],1.49 µM
same,IC50,[4],7.98 µM
C=C1C(=O)[C@]23[C@H](O)[C@H]1CC[C@H]2[C@@]12CO[C@@]3(O)[C@@H](O)[C@@H]1C(C)(C)C[C@H](Cl)[C@H]2O,IC50,[1],3.18 µM
same,IC50,[2],1.69 µM
same,IC50,[3],3.43 µM
same,IC50,[4],2.3 µM
same,IC50,[6],6.54 µM
same,IC50,[7],5.92 µM
same,IC50,[8],8.8 µM
same,IC50,[9],49 µM
same,IC50,[10],6.96 µM
same,IC50,[11],5.98 µM
same,Activity,[12],inactive
same,Activity,[13],inactive
same,Ratio IC50,[14],<1
C=C1C(=O)[C@]23[C@H](OC(=O)C4CCCCC4)[C@H]1CC[C@H]2[C@]12C=CCC(C)(C)[C@H]1[C@H](O)[C@]3(O)OC2,IC50,[1],3.6 µM
same,IC50,[2],4.06 µM
same,IC50,[3],5.83 µM
same,IC50,[4],3.22 µM
C=C1C(=O)[C@]23[C@H](OC(=O)c4cccc(Cl)c4)[C@H]1CC[C@H]2[C@]12C=CCC(C)(C)[C@H]1[C@H](O)[C@]3(O)OC2,IC50,[1],3.65 µM
same,IC50,[2],4.16 µM
same,IC50,[3],2.8 µM
same,IC50,[4],2.23 µM
C=C1C(=O)[C@@]23[C@@H]4OC(C)(C)O[C@@]25OC[C@]2([C@@H](OS(C)(=O)=O)CCC(C)(C)[C@H]2[C@@H]5O)[C@@H]3CC[C@@H]14,Activity,[5],Active
C=C1C(=O)[C@]23[C@H](OC(=O)c4ccc(Br)cc4)[C@H]1CC[C@H]2[C@]12C=CCC(C)(C)[C@H]1[C@H](O)[C@]3(O)OC2,IC50,[1],2.01 µM
same,IC50,[2],1.06 µM
same,IC50,[3],0.14 µM
same,IC50,[4],0.33 µM
same,IC50,[6],5.82 µM
same,IC50,[7],3.24 µM
same,IC50,[8],5.31 µM
same,IC50,[9],4.73 µM
same,IC50,[10],5.35 µM
same,IC50,[11],6.05 µM
same,Ratio IC50,[14],<1
C=C1C(=O)[C@]23[C@H](OC(=O)c4cccc(C)c4C)[C@H]1CC[C@H]2[C@]12C=CCC(C)(C)[C@H]1[C@H](O)[C@]3(O)OC2,IC50,[1],3.78 µM
same,IC50,[2],2.33 µM
same,IC50,[3],3.58 µM
same,IC50,[4],1.68 µM
C=C1C(=O)[C@]23[C@H](OC(=O)CCCC)[C@H]1CC[C@H]2[C@]12C=CCC(C)(C)[C@H]1[C@H](O)[C@]3(O)OC2,IC50,[1],6.19 µM
same,IC50,[2],6 µM
same,IC50,[3],2.49 µM
same,IC50,[4],1.74 µM
C=C1C(=O)[C@]23[C@H](OC(=O)c4cc(C)ccc4C)[C@H]1CC[C@H]2[C@]12C=CCC(C)(C)[C@H]1[C@H](O)[C@]3(O)OC2,IC50,[1],6.94 µM
same,IC50,[2],7.11 µM
same,IC50,[3],6.14 µM
same,IC50,[4],4.19 µM
C=C1C(=O)[C@]23[C@H](OC(=O)/C=C/c4ccc(OC)cc4)[C@H]1CC[C@H]2[C@]12C=CCC(C)(C)[C@H]1[C@H](O)[C@]3(O)OC2,IC50,[1],2.91 µM
same,IC50,[2],2.42 µM
same,IC50,[3],0.95 µM
same,IC50,[4],0.88 µM
O=c1[nH]cc(F)c(=O)[nH]1 [FLUOROURACIL],IC50,[1],3.12 µM
same,IC50,[2],2.25 µM
same,IC50,[3],1.75 µM
same,IC50,[4],3.54 µM
C=C1C(=O)[C@]23[C@H](O)[C@H]1CC[C@H]2[C@@]12CO[C@@]3(O)[C@@H](O)[C@@H]1C(C)(C)C[C@H]1O[C@H]12,IC50,[1],5.74 µM
same,IC50,[2],5.77 µM
same,IC50,[3],5.37 µM
same,IC50,[4],1.59 µM
same,IC50,[6],21 µM
same,IC50,[7],7.74 µM
same,IC50,[8],8.81 µM
same,IC50,[9],11.2 µM
same,IC50,[10],13.7 µM
same,IC50,[11],21.6 µM
same,Activity,[12],inactive
same,Activity,[13],inactive
same,Ratio IC50,[14],<1
C=C1C(=O)[C@]23[C@H](OC(=O)c4c(OC)cccc4OC)[C@H]1CC[C@H]2[C@]12C=CCC(C)(C)[C@H]1[C@H](O)[C@]3(O)OC2,IC50,[1],21.2 µM
same,IC50,[2],45.3 µM
same,IC50,[3],12.5 µM
same,IC50,[4],6.85 µM
C=C1C(=O)[C@]23[C@H](OC(=O)c4ccc([N+](=O)[O-])cc4)[C@H]1CC[C@H]2[C@]12C=CCC(C)(C)[C@H]1[C@H](O)[C@]3(O)OC2,IC50,[1],6.39 µM
same,IC50,[2],5.14 µM
same,IC50,[3],4.47 µM
same,IC50,[4],1.7 µM
C=C1C(=O)[C@]23[C@H](OC(C)=O)[C@H]1CC[C@H]2[C@]12C=CC(=O)C(C)(C)[C@H]1[C@H](O)[C@]3(O)OC2,IC50,[1],5.19 µM
same,IC50,[2],3.61 µM
same,IC50,[3],9.41 µM
same,IC50,[4],4.64 µM
C=C1C(=O)[C@]23[C@H](OC(=O)CCCCCCC)[C@H]1CC[C@H]2[C@]12C=CCC(C)(C)[C@H]1[C@H](O)[C@]3(O)OC2,IC50,[1],2.71 µM
same,IC50,[2],4.34 µM
same,IC50,[3],2.44 µM
same,IC50,[4],3 µM
same,Activity,[12],inactive
same,Activity,[13],inactive
C=C1C(=O)[C@]23[C@H](OC(=O)/C=C/c4ccc(F)cc4)[C@H]1CC[C@H]2[C@]12C=CCC(C)(C)[C@H]1[C@H](O)[C@]3(O)OC2,IC50,[1],5.11 µM
same,IC50,[2],2.58 µM
same,IC50,[3],2.51 µM
same,IC50,[4],1.34 µM
C=C1C(=O)[C@]23[C@H](OC(C)=O)[C@H]1CC[C@H]2[C@]12C=CCC(C)(C)[C@H]1[C@H](O)[C@]3(O)OC2,IC50,[1],1.82 µM
same,IC50,[2],1.67 µM
same,IC50,[3],2.57 µM
same,IC50,[4],1.67 µM
C=C1C(=O)[C@]23[C@H](OC(=O)/C=C/c4cccc([N+](=O)[O-])c4)[C@H]1CC[C@H]2[C@]12C=CCC(C)(C)[C@H]1[C@H](O)[C@]3(O)OC2,IC50,[1],2.47 µM
same,IC50,[2],1.77 µM
same,IC50,[3],1.37 µM
same,IC50,[4],0.58 µM
C=C1C(=O)[C@]23[C@H](OC(C)=O)[C@H]1CC[C@H]2[C@]12C=C[C@H](OC(C)=O)C(C)(C)[C@H]1[C@H](O)[C@]3(O)OC2,Activity,[5],Active
same,IC50,[1],3.09 µM
same,IC50,[2],2.07 µM
same,IC50,[3],4.13 µM
same,IC50,[4],1.88 µM
C=C1C(=O)[C@]23[C@H](OC(=O)c4ccccc4C(F)(F)F)[C@H]1CC[C@H]2[C@]12C=CC(=O)C(C)(C)[C@H]1[C@H](O)[C@]3(O)OC2,IC50,[1],3.61 µM
same,IC50,[2],2.93 µM
same,IC50,[3],3.84 µM
same,IC50,[4],2.61 µM
C=C1C(=O)[C@]23[C@H](OC(=O)/C=C/c4cc(OC)c(OC)c(OC)c4)[C@H]1CC[C@H]2[C@]12C=CCC(C)(C)[C@H]1[C@H](O)[C@]3(O)OC2,IC50,[1],3.91 µM
same,IC50,[2],2.44 µM
same,IC50,[3],2.36 µM
same,IC50,[4],0.55 µM
C=C1C(=O)[C@@]23[C@@H]4OC(C)(C)O[C@@]25OC[C@]2([C@@H]6O[C@@H]6CC(C)(C)[C@H]2[C@@H]5O)[C@@H]3CC[C@@H]14,Activity,[5],Active
same,IC50,[1],1.42 µM
same,IC50,[2],1.32 µM
same,IC50,[3],1.58 µM
same,IC50,[4],1.66 µM
C=C1C(=O)[C@]23[C@H](OC(=O)c4ccccc4C(F)(F)F)[C@H]1CC[C@H]2[C@]12C=CCC(C)(C)[C@H]1[C@H](O)[C@]3(O)OC2,IC50,[1],2.46 µM
same,IC50,[2],3.18 µM
same,IC50,[3],2.66 µM
same,IC50,[4],2.96 µM
C=C1C(=O)[C@]23[C@H](OC(=O)c4cc(F)c(F)c(F)c4F)[C@H]1CC[C@H]2[C@]12C=CCC(C)(C)[C@H]1[C@H](O)[C@]3(O)OC2,IC50,[1],1 µM
same,IC50,[2],1.58 µM
same,IC50,[3],2.11 µM
same,IC50,[4],1.83 µM
C=C1C(=O)[C@]23[C@H](OC(=O)c4ccnc(Cl)c4)[C@H]1CC[C@H]2[C@]12C=CC(=O)C(C)(C)[C@H]1[C@H](O)[C@]3(O)OC2,IC50,[1],3.76 µM
same,IC50,[2],3.3 µM
same,IC50,[3],5.15 µM
same,IC50,[4],2.94 µM
C=C1C(=O)[C@]23[C@H](OC(=O)/C=C/c4ccccc4OC)[C@H]1CC[C@H]2[C@]12C=CCC(C)(C)[C@H]1[C@H](O)[C@]3(O)OC2,IC50,[1],2.46 µM
same,IC50,[2],2.22 µM
same,IC50,[3],0.82 µM
same,IC50,[4],0.43 µM
same,IC50,[6],8.31 µM
same,IC50,[7],4.61 µM
same,IC50,[8],5.31 µM
same,IC50,[9],5.53 µM
same,IC50,[10],6.06 µM
same,IC50,[11],6.87 µM
same,Ratio IC50,[14],<1
